# Measured values from different studies.
# Compare with care: the assays were run in different laboratories. pEC50, pIC50, pKd, pKi: −log10 of the molar value.
# PIP4K2C: Phosphatidylinositol 5-phosphate 4-kinase type-2 gamma (PIP4K2C, Homo sapiens, UniProt Q8TBX8)
# MAPK9: Mitogen-activated protein kinase 9 (MAPK9, Homo sapiens, UniProt P45984)
Structure (SMILES),target,read-out,action,technique,notes,measurement,value
c1cncc(-c2cccc(Nc3nccc(NC4CCCCC4)n3)c2)c1,"Tyrosine-protein kinase JAK2, JH1 (JAK2, Homo sapiens, UniProt O60674)",binding,,competition with immobilised ligand,,pKd,6.59
CC(=O)CC(c1ccccc1)c1c(O)c2ccccc2oc1=O (stereo not drawn),"Vitamin K epoxide reductase complex subunit 1-like protein 1 (Homo sapiens, UniProt Q8N0U8)",enzyme activity,inhibitor,fluorescence,,pKi,7.02
Cc1ncsc1-c1ccc([C@H](C)NC(=O)[C@@H]2C[C@@H](O)CN2C(=O)[C@@H](NC(=O)CCCCCC(=O)N2CCC3(CC2)CCN(c2cncc(Nc4ncc(Cl)c(-c5cccc(-c6ccccc6)c5)n4)c2)C3=O)C(C)(C)C)cc1,PIP4K2C,protein level,degrader,western blot,,DC50,24 nM
Nc1ncc2c(n1)-c1c([nH]c3ccc(C#CC4CC4)cc13)CCCC2,PIP4K2C,binding,,competition with immobilised ligand,,pKd,5.19
COc1ccc2c(Oc3ccc4c(C(=O)Nc5ccccc5N)cccc4c3)ccnc2c1,MAPK9,enzyme activity,inhibitor,,,pIC50,< 6.30
CC(C)C[C@H](NC(=O)[C@H](Cc1ccccc1)NC(=O)[C@H](Cc1ccc(O)cc1)NC(=O)CNC(=O)[C@H](CCCNC(=N)N)NC(=O)[C@H](CO)NC(=O)[C@H](CCC(N)=O)NC(=O)[C@H](CO)NC(=O)[C@H](C)NC(=O)[C@H](Cc1ccccc1)NC(=O)[C@@H]1CCCN1C(=O)[C@H](CO)NC(=O)[C@H](CCC(N)=O)NC(=O)[C@H](Cc1ccccc1)NC(=O)[C@H](CCC(=O)O)NC(=O)[C@H](CCC(=O)O)NC(=O)[C@H](CC(=O)O)NC(=O)[C@@H](NC(=O)[C@H](CCCNC(=N)N)NC(=O)[C@@H](N)Cc1ccccc1)C(C)C)C(=O)N[C@@H](Cc1ccccc1)C(=O)N[C@@H](CCCNC(=N)N)C(=O)N1CCC[C@H]1C(=O)N[C@@H](CCCNC(=N)N)C(=O)N[C@@H](CC(N)=O)C(N)=O,"Neuromedin-U receptor 1 (NMUR1, Homo sapiens, UniProt Q9HB89)",inositol phosphate,agonist,,,pEC50,9.91
CCOc1cc(-c2nncn2C)ccc1Nc1ncc2cc(C)nc(NCC(C)(C)C)c2n1,MAPK9,binding,,competition with immobilised ligand,,pKd,7.13
Nc1ccn([C@@H]2O[C@H](COP(=O)(O)OP(=O)(O)OP(=O)(O)O)[C@@H](O)[C@H]2O)c(=O)n1,"virB (Shigella flexneri, UniProt P0A247)",binding,,ITC,,pKd,5.03
Cc1cc2nc3c(=O)[nH]c(=O)nc-3n(C[C@H](O)[C@H](O)[C@H](O)COP(=O)(O)OP(=O)(O)OC[C@H]3O[C@@H](n4cnc5c(N)ncnc54)[C@H](O)[C@@H]3O)c2cc1C,"Alpha-crystallin B chain (CRYAB, Homo sapiens, UniProt P02511)",binding,,,lysate,pKd,6.82
Cc1cnc(-c2ccc(-c3ccc(NC(=O)Nc4c(F)cc(F)cc4F)cc3F)c3c2C(=O)NC3)[nH]1,"Proto-oncogene tyrosine-protein kinase receptor Ret (RET, Homo sapiens, UniProt P07949)",binding,,competition with immobilised ligand,,pKd,8.03
COc1ccc(-c2nsc(NC(=O)[C@@H]3C[C@H]3C)c2C)cc1,"Metabotropic glutamate receptor 2 (GRM2, Homo sapiens, UniProt Q14416)",calcium signal,agonist,,,pEC50,< 4.60
CC(C)(C)CC(C)(C)c1ccc(O)cc1,"Estrogen receptor beta (ESR2, Homo sapiens, UniProt Q92731)",reporter gene,agonist,luciferase,,pEC50,6.71
